Source: ChEMBL document CHEMBL3351414, “Novel 9'-substituted-noscapines: synthesis with Suzuki cross-coupling, structure elucidation and biological evaluation” (Eur J Med Chem, 2014)
The source made the active and inactive calls. The rule behind the calls is not given here.

Legend:
HeLa [1] = experiment: Effect on PCM1 protein in human HeLa cells assessed as accumulation of pericentriolar material at 25 uM after 24 hrs by immunofluorescence microscopy; assay type: functional, cell-based
How it was run: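 After 24 h at 25 µM, HeLa cells were stained with anti-PCM1 and Alexa-conjugated secondary antibody, with phalloidin-tetramethylrhodamine B for actin and DAPI for nuclei. Cells were imaged by confocal microscopy at 60×.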

[2] = Antiproliferative activity against human RS4:11 cells assessed as reduction in cell viability after 72 hrs by MTT assay; assay type: functional, cell-based; conditions: RS4-11, 72 h
How it was run: (§1)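 Cells kept in RPMI-1640 (Jurkat, SEM, RS4;11) or DMEM (A549, HeLa, IGROV-1, HT-29) with 10% FBS plus penicillin/streptomycin. 8×10^3 cells per well were left 18 h at 37 °C in 5% CO2. Medium was then replaced with fresh medium holding graded compound concentrations from 10 mM DMSO stocks. Cells were incubated 72 h and viability read by MTT. IC50 is the mean ± SEM from dose–response curves of at least three independent experiments.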

IGROV-1 = experiment: Antiproliferative activity against human IGROV1 cells assessed as reduction in cell viability after 72 hrs by MTT assay; assay type: functional, cell-based; conditions: IGROV-1, 72 h; how it was run: as §1
[3] = Antiproliferative activity against human SEM cells assessed as reduction in cell viability after 72 hrs by MTT assay; assay type: functional, cell-based; how it was run: as §1
PBL [4] = experiment: Cytotoxicity against resting human PBLs assessed as reduction in cell growth; assay type: cell-based
How it was run: (§2)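 Peripheral blood lymphocytes from healthy donors, tested either resting (no PHA) or PHA-stimulated. Value is the concentration reducing cell growth by 50%, mean ± SEM of three separate experiments.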

Tubulin (Bos taurus) = Tubulin (Bos taurus) (UniProt Q6B856+Q862L2+Q862F3); experiment: Displacement of [3H]colchicine from bovine brain tubulin at 500 uM after 10 mins by liquid scintillation counting
PBL [5] = experiment: Cytotoxicity against PHA-stimulated human PBLs assessed as reduction in cell growth; assay type: cell-based; how it was run: as §2
LoVo = experiment: Antiproliferative activity against human LoVo cells assessed as reduction in cell viability after 72 hrs by MTT assay; assay type: functional, cell-based
Tubulin [6] = biological target: T1, Tubulin (Bos taurus, UniProt Q6B856+Q862L2+Q862F3); experiment: Displacement of [3H]colchicine from bovine brain tubulin assessed as rate of assembly after 10 mins by liquid scintillation counting
Jurkat = experiment: Antiproliferative activity against human Jurkat cells assessed as reduction in cell viability after 72 hrs by MTT assay; assay type: functional, cell-based; how it was run: as §1
Tubulin [7] = biological target: T1, Tubulin; experiment: Inhibition of bovine brain tubulin assessed as rate of assembly preincubated for 15 mins by turbidimetry
How it was run: (§3)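 Bovine brain tubulin at 10 µM (1.0 mg/mL) in 0.8 M monosodium glutamate pH 6.6 with 4% DMSO and varying compound was preincubated 15 min at 30 °C, then chilled. GTP was added to 0.4 mM final and the temperature jumped from 0 to 30 °C. Turbidity was followed at 350 nm, scoring either maximum rate or extent of assembly at 20 min.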

HT-29 = experiment: Antiproliferative activity against human HT-29 cells assessed as reduction in cell viability after 72 hrs by MTT assay; assay type: functional, cell-based; conditions: HT-29, 72 h; how it was run: as §1
HeLa [8] = experiment: Antiproliferative activity against human HeLa cells assessed as reduction in cell viability after 72 hrs by MTT assay; assay type: functional, cell-based; how it was run: as §1
CCRF-CEM = experiment: Antiproliferative activity against human CEM cells assessed as reduction in cell viability after 72 hrs by MTT assay; assay type: functional, cell-based
Tubulin [9] = biological target: T1, Tubulin; experiment: Inhibition of bovine brain tubulin assessed as extent of assembly preincubated for 15 mins by turbidimetry; how it was run: as §3
A549 = experiment: Antiproliferative activity against human A549 cells assessed as reduction in cell viability after 72 hrs by MTT assay; assay type: functional, cell-based; conditions: A549, 72 h; how it was run: as §1

For COC(=O)Nc1nc2cc(C(=O)c3cccs3)ccc2[nH]1, the Activity (HeLa [1]) was “Active”.

For COc1ccccc1-c1c2c(c(OC)c3c1OCO3)[C@H]([C@H]1OC(=O)c3c1ccc(OC)c3OC)N(C)CC2, the IC50 [2] was 13.8 µM, the IC50 (IGROV-1) was 90.9 µM and the IC50 [3] was 22.2 µM. For the same compound, the IC50 (PBL [4]) was greater than 200 µM, the inhibition (Tubulin (Bos taurus)) was 13% and the IC50 (PBL [5]) was 42.4 µM. For the same compound, the IC50 (LoVo) was 57.1 µM, the IC50 (Tubulin [6]) was greater than 400 µM and the IC50 (Jurkat) was 33.6 µM. For the same compound, the IC50 (Tubulin [7]) was greater than 400 µM, the IC50 (HT-29) was 72.7 µM and the IC50 (HeLa [8]) was 30.8 µM. For the same compound, the IC50 (CCRF-CEM) was 6.9 µM, the IC50 (Tubulin [9]) was greater than 400 µM and the IC50 (A549) was 59.7 µM.

With COc1ccc2c(c1OC)C(=O)O[C@@H]2[C@H]1c2c(cc3c(c2OC)OCO3)CCN1C [NOSCAPINE] the inhibition (Tubulin (Bos taurus)) was 44%, the IC50 (Tubulin [7]) was 170 µM and the IC50 (Tubulin [9]) was greater than 400 µM.

With COc1ccc2c(c1OC)C(=O)O[C@@H]2[C@H]1c2c(c(-c3ccc4ccccc4c3)c3c(c2OC)OCO3)CCN1C the IC50 [2] was 30.8 µM, the IC50 (IGROV-1) was 67 µM and the IC50 [3] was 8.4 µM. For the same compound, the IC50 (PBL [4]) was greater than 200 µM, the IC50 (PBL [5]) was greater than 200 µM and the IC50 (LoVo) was 60.3 µM. For the same compound, the IC50 (Jurkat) was 20 µM, the IC50 (HT-29) was 58.5 µM and the IC50 (HeLa [8]) was 27.4 µM. The IC50 (CCRF-CEM) was 23.3 µM and the IC50 (A549) was 48.1 µM.
